# GalR3 antag: GalR3 antagonists in HEK293 cells, primary screen, cell-based, fluorescence readout; HEK293 GalR3-CNG cAMP membrane potential fluorescence; galR3 body fused to GalR1 C-terminus; 360,000 compounds, 0.44% hits; inhibition, % at 3 µM; AID 651719, 2012; Galanin receptor type 3 (Homo sapiens), O60755;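 active means inhibition above the screen-wide average plus 3 SD, cut at about 13% in these data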;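 further: forskolin and galanin both at EC90 stimulate the cells; cAMP rise reported by CNG channel membrane potential dye signal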
# Target sequence (O60755 1-299 limits assumed): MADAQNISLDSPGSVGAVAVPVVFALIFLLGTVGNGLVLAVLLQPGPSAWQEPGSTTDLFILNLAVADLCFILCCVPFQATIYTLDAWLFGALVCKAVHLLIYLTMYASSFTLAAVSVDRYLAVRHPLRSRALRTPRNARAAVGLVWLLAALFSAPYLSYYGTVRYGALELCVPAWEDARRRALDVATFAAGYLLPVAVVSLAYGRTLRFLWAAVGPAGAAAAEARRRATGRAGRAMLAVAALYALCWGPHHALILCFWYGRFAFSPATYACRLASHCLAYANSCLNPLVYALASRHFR
# NR2E3 ag-1: inhibitors of NR2E3-RetCOR corepressor binding, primary screen, NR2E3 agonist project, biochemical, TR-FRET, GST-NR2E3, biotin-RetCOR. Photoreceptor-specific nuclear receptor (Homo sapiens), Q9Y5X4. 1536-well. inhibition of corepressor binding, % at 4.78 µM. 320,000 compounds, 0.12% hits. AID 2300, 2010;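 active means percent inhibition above the cutoff of mean plus 3 SD of all tested compounds, set per screening campaign, cut at about 20% in these data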
# Target sequence (Q9Y5X4 whole entry, looked up): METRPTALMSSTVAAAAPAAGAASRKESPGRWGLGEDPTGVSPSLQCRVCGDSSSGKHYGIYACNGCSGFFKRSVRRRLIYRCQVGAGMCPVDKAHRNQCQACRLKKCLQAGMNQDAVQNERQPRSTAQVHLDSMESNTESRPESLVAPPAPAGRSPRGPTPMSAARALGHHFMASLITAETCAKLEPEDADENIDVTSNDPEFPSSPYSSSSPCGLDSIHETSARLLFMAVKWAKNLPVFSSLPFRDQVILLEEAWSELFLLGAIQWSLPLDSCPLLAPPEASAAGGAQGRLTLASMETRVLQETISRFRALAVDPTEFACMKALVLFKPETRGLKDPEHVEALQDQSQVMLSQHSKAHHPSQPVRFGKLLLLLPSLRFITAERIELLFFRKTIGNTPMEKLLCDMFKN
#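 System: GST-tagged NR2E3 plus biotinylated RetCOR corepressor; Amount: 1.35 nM GST-tagged NR2E3 final; Dosing: single nominal compound dose of 4.8 µM; Schedule: 5 h incubation at 4 °C; Technique: TR-FRET with europium anti-GST and streptavidin-D2, 340 nm excitation; Controls: biotin wells as high control, 0.6% DMSO wells as low control.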
# CHT PAM: CHT positive allosteric modulators, primary screen, cell-based, membrane potential dye, choline EC20. High affinity choline transporter 1 (Homo sapiens), Q9GZV3. CHT-expressing cells; active compounds read high; LV-AA mutant CHT in HEK293 cells. B-score at 10 µM. 310,000 compounds, 0.49% hits;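 active means initial fluorescence not abnormally high and integrated response B-score, plate-corrected, over 3 SD above library mean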
# CHT block: inhibitors of human choline transporter CHT; CHT-expressing cells, membrane potential dye, choline response; active compounds read low; High affinity choline transporter 1 (Homo sapiens), Q9GZV3; AID 488975, 2010; B-score at 10 µM; 310,000 compounds, 0.86% hits;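 active means B-score over 3 SD under the library average, and starting fluorescence ratio not unusually high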;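 further: choline stimulus applied at its EC90 after an EC20 pre-addition; B-score computed on integrated fluorescence ratio after choline addition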
# NR2E3 ag-2: NR2E3 agonists in two-hybrid cells, primary screen, cell-based, luminescence, CHO-S, Gal4-NCOR/VP16-NR2E3; Photoreceptor-specific nuclear receptor (Homo sapiens), Q9Y5X4; AID 602229, 2012; inhibition of corepressor binding, % at 3.98 µM; luciferase; 360,000 compounds, 0.35% hits;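 active means inhibition above the mean of all tested compounds plus 3 SD, cut at about 70% in these data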;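 further: higher means lower luciferase signal from less NR2E3 corepressor binding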
# NR2F2 inh: NR2F2 transcriptional activity inhibitors, primary screen, cell-based, luciferase reporter, HEK293T, luminescence. COUP transcription factor 2 (Homo sapiens), P24468. inhibition, % at 8.6 µM. 370,000 compounds, 0.7% hits. HEK293T NGFI-A luciferase reporter. AID 686940, 2013;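 active means inhibition above a per-plate cutoff, mean inhibition of test wells between control levels plus 3 SD, cut at about 38% in these data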;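 further: cells cotransfected with COUP-TFII expression vector driving the NGFI-A reporter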
# GalR3 conf: GalR3 antagonist hit confirmation, cell-based, fluorescence, triplicate; shares compounds with GalR3 antag; HEK293 GalR3 CNG cAMP biosensor, membrane potential fluorescence; galR3 fused to GalR1 carboxy tail; challenged with forskolin and galanin at EC90; inhibition, % at 3 µM; 1,600 compounds, 59% hits;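 active means inhibition above the primary screen's cutoff, the mean inhibition of all screened compounds plus 3 SD, cut at about 13% in these data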
# CNG parental: nonspecific cAMP agonists in parental HEK-CNG cells, counter-screen for GalR3 antagonist project, cell-based, fluorescence, high throughput | shares compounds with GalR3 antag | AID 652268, 2013 | 1,600 compounds, 10% hits | activation, % at 3 µM | HEK293-CNG parental cells, cAMP membrane potential fluorescence; normalised: DMSO wells 0%, forskolin wells 100%; in the data active means activation above about 1.3%
# Hits are given with their value; i = inactive; nt = no result given. This is a sample that favours compounds with a hit; in the whole collection about 2.3% have one here.
SMILES,GalR3 antag,NR2E3 ag-1,CHT PAM,CHT block,NR2E3 ag-2,NR2F2 inh,GalR3 conf,CNG parental
COC(=O)Cn1ccc(-c2ccc(Cl)cc2)c(C#N)c1=O,i,i,i,i,i,i,nt,nt
COc1ccc(S[C@]2(C(=O)N(C)C)CC(=O)N(c3ccccc3)[C@@H]2c2ccc(OC)cc2)cc1,nt,nt,nt,nt,nt,i,nt,nt
Cc1cc(C)cc(NC(=O)O[C@@H]2CC[C@@]34CCCN3C(=O)CCC[C@H]4C2)c1,nt,nt,nt,nt,nt,i,nt,nt
Cn1c(C(=O)NN)cc2cc(Oc3ccccc3)ccc21,60.0,i,i,i,i,i,43.8,i
CC[C@H](C)[C@@H](C(=O)NCCCCCCCCCCC(=O)N1CCN(C(=O)OC(C)(C)C)CC1)n1cc(CCCCCNC(=O)OC(C)(C)C)nn1,i,i,i,i,i,i,nt,nt
S=C(NCC1CCCCC1)OC1CCC12CCC(c1ccccc1)CC2 (stereo not given),nt,nt,nt,nt,nt,i,nt,nt
COc1cc(-c2cnc3c(NC=O)cc(-c4ccccc4Cl)cn23)cc(OC)c1OC,19,nt,nt,nt,i,i,26,1.6
COc1ccc(-c2cc(C(F)(F)F)nc(N3CCCCCC3)n2)cc1,i,i,i,i,i,i,nt,nt
CCN(CC)S(=O)(=O)c1ccc(N2CCCC2)c(NC(=O)Cc2cc(OC)c(OC)c(OC)c2)c1,19.4,i,i,i,i,i,i,i
N/C(=N\OC(=O)c1cccc(Cl)c1)c1cccnc1,nt,i,i,i,i,i,i,i
CCC(C)Nc1nc(C)nc2c1oc1ccccc12 (stereo not given),i,i,i,i,i,i,nt,nt
Cc1ccc(S(=O)(=O)Oc2ccccc2/C=N/Nc2ccc(C(=O)O)cc2)cc1,18,i,i,i,i,i,i,i
COCCCn1c(-c2ccccc2Cl)n[nH]c1=S,nt,i,i,i,i,i,i,i
COC(=O)[C@]12C[C@H](CC(=O)NCCCN3CCCC3=O)C(=O)N(CCC3=CCCCC3)C1=C[C@H](C(C)C)O[C@@H]2C1CC1,nt,nt,nt,nt,nt,i,nt,nt
CC(C)(C)N(NC(=O)NCCCl)C(=O)c1ccccc1Cl,nt,nt,nt,nt,nt,i,nt,nt
N#CC(C#N)C(c1ccsc1)c1c(-c2ccccc2)[nH][nH]c1=O (stereo not given),14,i,i,i,i,i,17,2.8
COCOc1ccc(/C=C/C(=O)c2c(OCOC)cc(OCOC)c(CC=C(C)C)c2O)cc1OCOC,nt,i,i,i,i,nt,nt,nt
Cc1ccc(S(=O)(=O)N2CCOCC2)cc1NC(=O)c1cccc(S(=O)(=O)N2CCCC2)c1,nt,i,i,i,i,i,i,i
COc1ccc(CN2C[C@]3(C=C(C)Cn4c(=O)n(-c5ccccc5)c(=O)n43)N=C2NC(=O)c2ccccc2)c(OC)c1,nt,nt,nt,nt,nt,i,nt,nt
C=CCc1cccc(C=NNC(=O)c2ccco2)c1O,nt,nt,nt,nt,nt,i,nt,nt
CSc1nc(NCC(C)C)c2c3c(sc2n1)CN(C)CC3,i,i,i,i,i,i,nt,nt
O=C(O)CCCn1cc(NC(=O)c2c(F)cccc2F)cn1,15,i,i,i,i,i,i,i
O=C(NCCc1nc2ccccc2n1C/C=C/c1ccccc1)C1CCCCC1,nt,nt,nt,nt,nt,i,nt,nt
COc1ccc(Cl)cc1CN1CCOCC1,13,i,i,i,i,i,i,i
CC(C)C[C@H](NC1(C(=O)NC2CCCCC2)CCN(C(=O)OC(C)(C)C)CC1)C(=O)NCCc1c[nH]c2ccccc12,nt,nt,nt,nt,nt,i,nt,nt
SMILES,GalR3 antag,NR2E3 ag-1,CHT PAM,CHT block,NR2E3 ag-2,NR2F2 inh,GalR3 conf,CNG parental
Cc1ccc(-n2c(SCC(=O)Nc3ccc4c(c3)OCCO4)nnc2-c2cnccn2)cc1,nt,nt,nt,nt,nt,i,nt,nt
CN(C)c1ccc(/C=N/NC(=O)CN(c2ccccc2Cl)S(C)(=O)=O)cc1Br,14,i,i,i,i,i,18,i
C[C@H]1CN=C2N(CCNC(=O)CCC3CCCCC3)[C@H](Cc3ccc(O)cc3)CN21,17,i,i,i,i,i,i,i
CCOC(=O)C1CCCN(C(=O)c2ccccc2[N+](=O)[O-])C1 (stereo not given),54.7,i,i,i,i,i,i,i
CCOC(=O)Cn1nnnc1C(C(C)C)N(Cc1cccs1)Cc1cc2cc(C)ccc2[nH]c1=O (stereo not given),37,i,i,i,i,i,28,i
C=C(C)Cn1c(SCC(=O)N/N=C(\C)c2ccc([N+](=O)[O-])cc2)nnc1-c1ccc(Br)cc1,nt,nt,nt,nt,nt,i,nt,nt
OCC[C@@H]1C[C@@H](O)[C@H](O)[C@]2(CCc3ccccc3O2)O1,nt,i,i,i,i,i,18,i
Cc1[nH]nc(SCC(=O)N2CCCCCC2)c1[N+](=O)[O-],14,i,i,i,i,i,i,i
Cc1ccc(S(=O)(=O)N2[C@@H](c3ccc(C(C)(C)C)cc3)C(C(=O)O)=CC[C@H]2c2ccc(C(C)C)cc2)cc1,i,nt,nt,nt,i,i,nt,nt
CCc1onc(C)c1C(=O)Nc1ccc2c(c1)OCO2,nt,i,i,i,i,i,i,i
CCOc1nc(C#N)nc(N2CCCCC2)n1,95,nt,nt,nt,i,i,108,i
CC(=O)NCCc1nc2ccccc2n1Cc1ccc(C)cc1,nt,i,i,i,i,i,i,i
COc1ccc(-c2cc(=O)oc3c(C)c(OCC(=O)NCCCn4ccnc4)ccc23)cc1,i,i,i,i,i,i,nt,nt
CN(c1c2c(nc3ncnn13)CCCC2)C1CCCCC1,nt,nt,nt,nt,nt,i,nt,nt
Cc1ccc2nc(SCC(=O)NCc3ccc(F)cc3)nc(=O)n2c1,18.0,i,i,i,i,i,i,i
CC1C(=O)CC(c2ccc([N+](=O)[O-])cc2)NC1c1ccc([N+](=O)[O-])cc1 (stereo not given),17.8,i,i,i,i,i,17.4,i
C[C@@H]1OCN(C)[C@H]2C[C@H]3c4[nH]c5cccc(-c6cccc(F)c6)c5c4CCN3C(=O)[C@@H]12,nt,nt,nt,nt,nt,i,nt,nt
O=C(Nc1cccc(C(F)(F)F)c1)O[C@@H]1CC[C@@]23CCCN2C(=O)CCC[C@H]3C1,nt,nt,nt,nt,nt,i,nt,nt
COC(=O)Cc1cc(=O)n2[nH]c(C)c(-c3ccccc3)c2n1,i,i,i,i,i,i,nt,nt

# Assay outcomes as filed in PubChem.
